Published values pooled from the literature.
Protocols differ between the studies behind these lines.
Target: Serine/threonine-protein kinase NLK (NLK, Homo sapiens, UniProt Q9UBE8)
One construct used (Q9UBE8 1-527): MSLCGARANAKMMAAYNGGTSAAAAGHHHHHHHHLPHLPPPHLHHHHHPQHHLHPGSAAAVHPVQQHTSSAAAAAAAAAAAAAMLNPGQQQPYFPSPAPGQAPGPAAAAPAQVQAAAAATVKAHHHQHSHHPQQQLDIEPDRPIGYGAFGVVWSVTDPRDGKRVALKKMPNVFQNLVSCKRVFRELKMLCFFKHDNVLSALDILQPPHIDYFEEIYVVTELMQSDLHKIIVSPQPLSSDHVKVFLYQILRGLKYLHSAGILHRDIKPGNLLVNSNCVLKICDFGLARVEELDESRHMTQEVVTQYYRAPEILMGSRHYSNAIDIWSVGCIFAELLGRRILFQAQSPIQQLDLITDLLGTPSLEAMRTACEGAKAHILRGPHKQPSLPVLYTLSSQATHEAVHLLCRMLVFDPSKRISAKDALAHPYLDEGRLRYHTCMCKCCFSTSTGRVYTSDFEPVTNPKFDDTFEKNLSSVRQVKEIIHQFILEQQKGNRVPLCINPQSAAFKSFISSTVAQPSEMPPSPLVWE

CNC(=O)[C@@H]1CC[C@@H](n2c(-c3ccc4cnccc4c3)nc3ccc(C(=O)NCc4cccc(C(N)=O)c4)cc32)C1 — remaining binding (binding, competition with immobilised ligand; 1 µM): 100%
CN(CCCC(F)(F)F)c1nccc(-c2cnn3ncccc23)n1 — remaining binding (binding; 1 µM): 66%
O=C(Nc1c[nH]nc1C(=O)NC1CCNCC1)c1cc(F)cc(F)c1 — remaining binding (binding, competition with immobilised ligand; 1 µM): 90%
Cc1cnc(Nc2ccc(C(=O)N3CCC(N4CCCC4)CC3)cc2)nc1-c1cc2ccccc2s1 — remaining binding (binding, competition with immobilised ligand; 1 µM): 69%
C[C@@H]1CCN(c2nccc(-c3cnn4ncccc34)n2)C1 — remaining binding (binding; 1 µM): 70%
C[C@@H]1CN(c2cc(-c3nn(C)c4ccc(OC5(C)CC5)cc34)ncn2)C[C@H](C)O1 — remaining binding (cell-free assay, competition with immobilised ligand; 1 µM): 96%
O=C(c1ccc(Nc2ncc(Cl)c(-c3ccc(Cl)s3)n2)cc1)N1CCC(N2CCCC2)CC1 — remaining binding (binding, competition with immobilised ligand; 1 µM): 98%
C[C@H](c1cccc(C#N)c1)n1cc(Cl)cc(C(N)=O)c1=N — remaining binding (cell-free assay, competition with immobilised ligand; 1 µM): 44%
CCN1CCN(Cc2ccc(C(=O)Nc3ccc(C)c(Oc4ccc5c(c4)CC(=O)N5)c3)cc2C(F)(F)F)CC1 — remaining binding (binding, competition with immobilised ligand; 1 µM): 79%
CN(C)c1nccc(-c2cnn3ncccc23)n1 — remaining binding (binding; 1 µM): 100%
COc1ccc2c(c1)O[C@@H](c1ccc(OC)c(OC)c1)C[C@H]2NC(=O)C1(c2ccc3c(c2)OC(F)(F)O3)CC1 — remaining binding (cell-free assay, competition with immobilised ligand; 1 µM): 100%
Nc1ncc2c(n1)-c1c([nH]c3ccc(C#CC4CC4)cc13)CCCC2 — remaining binding (binding, competition with immobilised ligand; 1 µM): 85%
c1cncc(-c2cccc(Nc3nccc(NC4CCCCC4)n3)c2)c1 — remaining binding (binding, competition with immobilised ligand; 10 µM): 67%
Cc1c(C(=O)O)cc(-c2ccc(C3CCNCC3)cc2)c2ccc(-c3ccc(C(F)(F)F)cc3)cc12 — remaining binding (binding, competition with immobilised ligand; 1 µM): 100%
CN(C)c1nccc(-c2cnc3ncccn23)n1 — remaining binding (binding; 1 µM): 74%
O=C(c1ccc(Nc2nccc(-c3cc4ccccc4s3)n2)cc1)N1CCC(N2CCCC2)CC1 — remaining binding (binding, competition with immobilised ligand; 1 µM): 93%
CN(C)c1ncc(F)c(-c2cnn3ncccc23)n1 — remaining binding (binding; 1 µM): 74%
CS(=O)(=O)NCC[C@H](NC(=O)c1cncc2c1cnn2-c1ccc(F)cc1)c1ccnc(S(C)(=O)=O)c1 — remaining binding (cell-free assay, competition with immobilised ligand; 1 µM): 100%
COc1ccnn2ncc(-c3ccnc(N(C)C)n3)c12 — remaining binding (binding; 1 µM): 87%
FC(F)(F)Oc1cccc(-c2cnc3ccc(-c4ccncc4)nn23)c1 — remaining binding (cell-free assay, competition with immobilised ligand; 5 µM): 85%
N[C@@H]1CCN(c2nccc(-c3cnn4ncccc34)n2)C1 — remaining binding (binding; 1 µM): 100%
CN([C@@H]1CCc2c(CC(=O)O)c3cc(S(C)(=O)=O)ccc3n2C1)S(=O)(=O)c1ccc(F)cc1 — remaining binding (cell-free assay, competition with immobilised ligand; 1 µM): 100%
